Assay results taken from ChEMBL document CHEMBL1129688, “ATP-citrate lyase as a target for hypolipidemic intervention. Design and synthesis of 2-substituted butanedioic acids as novel, potent inhibitors of the enzyme” (J Med Chem, 1996).

Columns and labels:
[1] = molecular target: T1, ATP-citrate synthase (Rattus norvegicus, UniProt P16638); assay: Inhibition of recombinant ATP-Citrate Lyase activity as […] dehydrogenase catalyzed reduction of oxaloacetate by NADH; settings: in the assay text read “purified rat ATP-Citrate Lyase” for “recombinant ATP-Citrate Lyase”
T1 sequence (P16638 whole entry): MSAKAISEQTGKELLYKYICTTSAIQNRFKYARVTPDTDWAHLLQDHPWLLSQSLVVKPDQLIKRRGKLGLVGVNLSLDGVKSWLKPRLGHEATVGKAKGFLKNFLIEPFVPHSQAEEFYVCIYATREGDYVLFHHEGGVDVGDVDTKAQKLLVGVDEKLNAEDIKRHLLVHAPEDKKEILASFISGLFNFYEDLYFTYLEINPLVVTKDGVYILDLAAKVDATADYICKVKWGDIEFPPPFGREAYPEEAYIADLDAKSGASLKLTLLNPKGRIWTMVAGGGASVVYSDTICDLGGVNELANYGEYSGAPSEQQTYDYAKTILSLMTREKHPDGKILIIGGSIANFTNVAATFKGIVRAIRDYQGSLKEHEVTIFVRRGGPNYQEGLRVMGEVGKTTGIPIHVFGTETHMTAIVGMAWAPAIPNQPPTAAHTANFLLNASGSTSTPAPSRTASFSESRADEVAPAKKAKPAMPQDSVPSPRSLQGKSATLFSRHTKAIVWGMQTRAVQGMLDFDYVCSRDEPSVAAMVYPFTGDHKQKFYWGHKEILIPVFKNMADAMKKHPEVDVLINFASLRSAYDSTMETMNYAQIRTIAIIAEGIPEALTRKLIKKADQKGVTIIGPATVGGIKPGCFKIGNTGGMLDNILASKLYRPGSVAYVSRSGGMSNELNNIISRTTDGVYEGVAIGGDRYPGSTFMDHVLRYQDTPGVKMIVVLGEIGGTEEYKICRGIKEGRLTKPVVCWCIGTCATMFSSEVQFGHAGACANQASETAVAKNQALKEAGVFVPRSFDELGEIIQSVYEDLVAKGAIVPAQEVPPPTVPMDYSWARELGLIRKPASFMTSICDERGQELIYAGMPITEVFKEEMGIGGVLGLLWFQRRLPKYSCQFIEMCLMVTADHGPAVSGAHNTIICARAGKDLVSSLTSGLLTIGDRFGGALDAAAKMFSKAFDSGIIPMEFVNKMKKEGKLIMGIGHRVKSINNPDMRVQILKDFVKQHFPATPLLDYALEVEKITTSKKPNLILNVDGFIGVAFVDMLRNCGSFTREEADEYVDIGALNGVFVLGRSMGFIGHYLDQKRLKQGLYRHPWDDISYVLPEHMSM
Summary of the method: (§1)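 Purified rat ACL or recombinant human ACL was assayed by coupling oxaloacetate formation to malate dehydrogenase reduction with NADH. Buffer: Tris 100 mM pH 8.0, MgCl2 10 mM, KCl 10 mM, DTT 10 mM, plus ATP and NADH. CoA was 200 μM, and citrate was added to 100 μM (its Km) to start the reaction. A340 decrease was followed over 20 min. Ki came from fitting v = Vmax/(2 + [I]/Ki), assuming citrate-competitive inhibition.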

[2] = molecular target: T1, ATP-citrate synthase; assay: Inhibitory activity against rat ATP-citrate lyase activity by the […] dehydrogenase catalyzed reduction of oxaloacetate by NADH.; summary of the method: as §1
[3] = test system: HepG2; assay: Percent reduction of fatty acid synthesis in human hepatoma cell line HepG2 at 10 uM concentration; format: functional; design: scale not given: the % may be the effect or the level left
Summary of the method: (§2)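 HepG2 cells were grown in DMEM with Hepes, bicarbonate, glutamine and 10% FCS to 80–90% confluence, then kept overnight serum-free. Vehicle or compound was added at the stated final concentration for 2.5 h. ³H2O (71 μCi/mmol) was present for the final 90 min. Synthesis rates came from ³H incorporated into cellular cholesterol or fatty acids, relative to vehicle control.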

[4] = test system: HepG2; assay: Percent control of ATP levels in human hepatoma cell line HepG2 at 1000 uM concentration; format: functional
Summary of the method: (§3)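 Serum-starved HepG2 cells (grown to 80–90% confluence in DMEM/10% FCS, then overnight without serum) were exposed to vehicle or compound at the stated final concentration for 2.5 h. Cellular ATP was then measured as a toxicity check and expressed as % of vehicle control.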

[5] = test system: HepG2; assay: Percent reduction of fatty acid synthesis in human hepatoma cell line HepG2 at 1000 uM concentration; format: functional; summary of the method: as §2
[6] = test system: HepG2; assay: Percent reduction of cholesterol synthesis in human hepatoma cell line HepG2 at 10 uM concentration; format: functional; design: scale not given: the % may be the effect or the level left; summary of the method: as §2
[7] = test system: HepG2; assay: Percent control of ATP levels in human hepatoma cell line HepG2 at 10 uM concentration; format: functional; summary of the method: as §3
[8] = test system: HepG2; assay: Percent reduction of cholesterol synthesis in human hepatoma cell line HepG2 at 1000 uM concentration; format: functional; summary of the method: as §2
[9] = molecular target: T2, ATP-citrate synthase (Homo sapiens) (UniProt P53396); assay: (§4) Inhibitory activity against human recombinant ATP-Citrate Lyase activity was measured by the […] dehydrogenase catalyzed reduction of oxaloacetate by NADH; settings: concentration not given here; summary of the method: as §1
T2 sequence (whole entry): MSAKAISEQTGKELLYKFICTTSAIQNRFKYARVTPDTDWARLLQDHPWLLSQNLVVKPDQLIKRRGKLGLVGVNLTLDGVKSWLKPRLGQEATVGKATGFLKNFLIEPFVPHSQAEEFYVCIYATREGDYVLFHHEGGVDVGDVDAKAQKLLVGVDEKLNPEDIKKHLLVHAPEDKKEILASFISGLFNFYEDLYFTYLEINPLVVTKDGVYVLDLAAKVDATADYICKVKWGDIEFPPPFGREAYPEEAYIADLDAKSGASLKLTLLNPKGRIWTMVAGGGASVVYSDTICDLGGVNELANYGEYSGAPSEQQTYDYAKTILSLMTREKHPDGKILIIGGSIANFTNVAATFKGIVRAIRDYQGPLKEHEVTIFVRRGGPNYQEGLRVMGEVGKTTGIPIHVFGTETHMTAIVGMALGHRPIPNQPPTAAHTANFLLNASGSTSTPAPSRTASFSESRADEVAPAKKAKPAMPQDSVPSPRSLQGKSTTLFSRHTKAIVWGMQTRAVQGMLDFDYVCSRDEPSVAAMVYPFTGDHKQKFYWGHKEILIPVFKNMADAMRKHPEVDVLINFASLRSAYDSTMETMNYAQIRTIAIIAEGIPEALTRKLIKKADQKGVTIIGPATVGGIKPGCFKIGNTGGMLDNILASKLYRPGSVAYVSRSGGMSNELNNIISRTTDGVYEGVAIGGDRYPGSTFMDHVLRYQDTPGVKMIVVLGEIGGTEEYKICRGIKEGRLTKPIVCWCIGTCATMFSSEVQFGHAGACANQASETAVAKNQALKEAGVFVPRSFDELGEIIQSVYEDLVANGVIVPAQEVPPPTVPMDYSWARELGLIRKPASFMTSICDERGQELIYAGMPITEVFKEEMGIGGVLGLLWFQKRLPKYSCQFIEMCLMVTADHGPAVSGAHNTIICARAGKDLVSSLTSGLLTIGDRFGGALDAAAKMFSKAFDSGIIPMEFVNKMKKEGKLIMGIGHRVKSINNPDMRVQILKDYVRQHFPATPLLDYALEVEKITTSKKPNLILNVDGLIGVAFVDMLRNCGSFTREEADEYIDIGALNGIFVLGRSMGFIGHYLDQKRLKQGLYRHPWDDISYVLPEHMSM

[10] = test system: HepG2; assay: Percent control of ATP levels in human hepatoma cell line HepG2 at 30 uM concentration; format: functional; summary of the method: as §3
[11] = molecular target: T3, ATP-citrate synthase (Homo sapiens, UniProt P53396); assay: as §4; summary of the method: as §1
T3 sequence (P53396 whole entry): T2 sequence (whole entry)

Compound	Ki [2] [µM]	other results
O=C(O)CC(O)(CSCCCCCCc1ccc2ccccc2c1)C(=O)O (configuration not stated)	–	Ki [1]: 93 µM
O=C(O)CC(O)(CSCCCCCCc1ccc(-c2ccccc2)cc1)C(=O)O (configuration not stated)	38	–
O=C(O)CC(O)(CSCCCCCc1ccc(-c2ccccc2)cc1)C(=O)O (configuration not stated)	226	–
O=C(O)CC(O)(CSCCCCNS(=O)(=O)c1ccc(Cl)cc1Cl)C(=O)O (configuration not stated)	175	–
O=C(O)CC(O)(CSCCCCCC(=O)c1ccc(Cl)cc1Cl)C(=O)O (configuration not stated)	130	–
O=C(O)CC(O)(CSCCCCCCc1ccc(C(=O)O)cc1)C(=O)O (configuration not stated)	420	–
O=C(O)CC(O)(CSCCCCCCc1cccc(Cl)c1)C(=O)O (configuration not stated)	150	–
O=C(O)CC(O)(CSCCCCCCc1ccncc1)C(=O)O (configuration not stated)	–	inhibition [9]: 20%
O=C(O)CC(O)(CSCCCCCCc1ccc(O)cc1)C(=O)O (configuration not stated)	420	–
COC(=O)CC(CSCCCCCCc1ccc(Cl)cc1Cl)C(=O)OC (configuration not stated)	–	Control [3]: 105%; Control [10]: 91%; Control [6]: 78%; Control [7]: 96%
O=C(O)CC(O)(CSCCCCCCc1ccc(F)cc1)C(=O)O (configuration not stated)	120	–
O=C(O)CC(CSCCCCC[S+]([O-])c1ccc(Cl)cc1Cl)C(=O)O (configuration not stated)	131	–
O=C(O)CC(O)(CSCCCCCCc1ccc(Cl)c(Cl)c1)C(=O)O (configuration not stated)	110	–
O=C(O)CC(O)(CSCCCCCCc1ccc(Cl)cc1)C(=O)O (configuration not stated)	71	–
O=C(O)CC(O)(CSCCCCCCc1c(Cl)cncc1Cl)C(=O)O (configuration not stated)	–	Ki [11]: 121 µM

Continued by falling Ki [2], values first:

Ki [2] [µM]	Compound	other results
33	O=C(O)CC(O)(CSCCCC/C=C/c1ccc(Cl)cc1Cl)C(=O)O (configuration not stated)	–
25	O=C(O)CCCSCCCCCCc1ccc(Cl)cc1Cl	–
25	O=C(O)CC(O)(CC(=O)CCCCCc1ccc(Cl)cc1Cl)C(=O)O (configuration not stated)	–
21	O=C(O)CC(O)(CSCCCCCc1ccccc1-c1ccccc1)C(=O)O (configuration not stated)	–
18	O=C(O)CC(O)(CSCCCCCCc1ccccc1-c1ccccc1)C(=O)O (configuration not stated)	–
12	O=C(O)CC(O)(CSCCCCCNc1ccc(Cl)cc1Cl)C(=O)O (configuration not stated)	–
10.5	O=C(O)CC(O)(CCCCCCCc1ccc(Cl)cc1Cl)C(=O)O (configuration not stated)	–
10	O=C(O)CC(O)(CSCCCCCSc1ccc(Cl)cc1Cl)C(=O)O (configuration not stated)	–
7.4	O=C(O)CC(O)(CSCCCC/C=C\c1ccc(Cl)cc1Cl)C(=O)O (configuration not stated)	–
7.3	O=C(O)CC(O)(CSCCCCCCc1cccc(Cl)c1Cl)C(=O)O (configuration not stated)	–
2.9	O=C(O)CC(O)(CCSCCCCCc1ccc(Cl)cc1Cl)C(=O)O (configuration not stated)	–
2.9	O=C(O)CC(O)(CCCCCCCCc1ccc(Cl)cc1Cl)C(=O)O (configuration not stated)	–
1.2	O=C(O)CC(O)(CC(=O)CCCCCCc1ccc(Cl)cc1Cl)C(=O)O (configuration not stated)	Control [3]: 98%; Control [4]: 107%; Fatty acid synthesis (% of vehicle control) [5]: 102%; Control [6]: 108%; Control [7]: 102%; Cholesterol synthesis (% of vehicle control) [8]: 102%
